Assay results published in ChEMBL document CHEMBL5724801, “EUbOPEN Chemogenomics Library - Multiplex” (2024).
Where “and” joins values, the source holds several entries; their conditions need not be identical. Equal entries are not always repeated.

Tested on: HEK-293T
Assay: Multiplex assay against HEK293T
Assay type: toxicity, cell-based
Conditions: human
In short: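 On a CQ1 microscope at 37°C and 5% CO2, live cells were imaged after compound addition. They had been stained at seeding with Hoechst33342, BioTracker Green Microtubule Cytoskeleton Dye, MitoTracker Red and Annexin V Alexa Fluor 680. CellPathfinder machine-learning gating assigned cells to Hoechst high-intensity objects or normal cells, normal cells to healthy, pyknosed or fragmented nuclei, and pyknosed cells to mitotic or apoptotic. Tubulin, mitochondrial-mass and membrane-permeability phenotypes are per cents of healthy-nucleus cells.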

[1] = 12 h, 1 µM, compound concentration 1 uM
[2] = 12 h, 10 µM, compound concentration 10 uM
[3] = 24 h, 1 µM, compound concentration 1 uM
[4] = 24 h, 10 µM, compound concentration 10 uM
[5] = 48 h, 1 µM, compound concentration 1 uM
[6] = 48 h, 10 µM, compound concentration 10 uM

For `C[C@H]1[C@H]2CC[C@H]3[C@@H]4CC=C5C[C@@H](N(C)C)CC[C@]5(C)[C@H]4CC[C@]23CN1C` [CONESSINE], the “Population Apoptotic (%)” value [1] was 35% and 48%, the “Population Fragmented Nuclei (%)” value [1] was 5% and 4% and the “Population Healthy Nuclei (%)” value [1] was 78% and 85%. The “Population Hoechst High Intensity Objects (%)” value [1] was 6% and 8%, the “Population Membrane Permeable-Phenotype (%)” value [1] was 0% and the “Population Mitochondria Different-Phenotype (%)” value [1] was 39% and 58%. The “Population Mitotic Cells (%)” value [1] was 65% and 51%, the “Population Normal (%)” value [1] was 93% and 91% and the “Population Pyknosed Nuclei (%)” value [1] was 16% and 10%. For the same compound, the “Population Tubulin-Different-Phenotype (%)” value [1] was 26% and 22%, the “Total Cell Count” value [1] was 400 and 356 and the “Population Apoptotic (%)” value [2] was 35% and 59%. The “Population Fragmented Nuclei (%)” value [2] was 6% and 7%, the “Population Healthy Nuclei (%)” value [2] was 77% and 78% and the “Population Hoechst High Intensity Objects (%)” value [2] was 6% and 9%. For the same compound, the “Population Membrane Permeable-Phenotype (%)” value [2] was 1% and 0%, the “Population Mitochondria Different-Phenotype (%)” value [2] was 56% and 62% and the “Population Mitotic Cells (%)” value [2] was 65% and 40%. The “Population Normal (%)” value [2] was 93% and 90%, the “Population Pyknosed Nuclei (%)” value [2] was 15% and 14% and the “Population Tubulin-Different-Phenotype (%)” value [2] was 38% and 30%. The “Total Cell Count” value [2] was 419 and 384, the “Population Apoptotic (%)” value [3] was 26% and 25% and the “Population Fragmented Nuclei (%)” value [3] was 9% and 8%. The “Population Healthy Nuclei (%)” value [3] was 80% and 81%, the “Population Hoechst High Intensity Objects (%)” value [3] was 5% and 4% and the “Population Membrane Permeable-Phenotype (%)” value [3] was 1% and 0%. For the same compound, the “Population Mitochondria Different-Phenotype (%)” value [3] was 22% and 34%, the “Population Mitotic Cells (%)” value [3] was 73% and 75% and the “Population Normal (%)” value [3] was 94% and 95%. The “Population Pyknosed Nuclei (%)” value [3] was 10%, the “Population Tubulin-Different-Phenotype (%)” value [3] was 17% and 16% and the “Total Cell Count” value [3] was 514 and 484. For the same compound, the “Population Apoptotic (%)” value [4] was 27% and 47%, the “Population Fragmented Nuclei (%)” value [4] was 9% and the “Population Healthy Nuclei (%)” value [4] was 79% and 82%. For the same compound, the “Population Hoechst High Intensity Objects (%)” value [4] was 6% and 9%, the “Population Membrane Permeable-Phenotype (%)” value [4] was 1% and 0% and the “Population Mitochondria Different-Phenotype (%)” value [4] was 38% and 43%. The “Population Mitotic Cells (%)” value [4] was 72% and 52%, the “Population Normal (%)” value [4] was 93% and 90% and the “Population Pyknosed Nuclei (%)” value [4] was 11% and 7%. For the same compound, the “Population Tubulin-Different-Phenotype (%)” value [4] was 28% and 24%, the “Total Cell Count” value [4] was 572 and 474 and the “Population Apoptotic (%)” value [5] was 30% and 36%. The “Population Fragmented Nuclei (%)” value [5] was 9% and 10%, the “Population Healthy Nuclei (%)” value [5] was 82% and 83% and the “Population Hoechst High Intensity Objects (%)” value [5] was 2% and 4%. The “Population Membrane Permeable-Phenotype (%)” value [5] was 1%, the “Population Mitochondria Different-Phenotype (%)” value [5] was 18% and 20% and the “Population Mitotic Cells (%)” value [5] was 69% and 63%. For the same compound, the “Population Normal (%)” value [5] was 97% and 95%, the “Population Pyknosed Nuclei (%)” value [5] was 7% and 5% and the “Population Tubulin-Different-Phenotype (%)” value [5] was 12% and 11%. For the same compound, the “Total Cell Count” value [5] was 735 and 630, the “Population Apoptotic (%)” value [6] was 27% and 36% and the “Population Fragmented Nuclei (%)” value [6] was 14% and 10%. For the same compound, the “Population Healthy Nuclei (%)” value [6] was 78% and 81%, the “Population Hoechst High Intensity Objects (%)” value [6] was 4% and 5% and the “Population Membrane Permeable-Phenotype (%)” value [6] was 1% and 0%. For the same compound, the “Population Mitochondria Different-Phenotype (%)” value [6] was 23% and 32%, the “Population Mitotic Cells (%)” value [6] was 72% and 63% and the “Population Normal (%)” value [6] was 95% and 94%. For the same compound, the “Population Pyknosed Nuclei (%)” value [6] was 6% and 7%, the “Population Tubulin-Different-Phenotype (%)” value [6] was 15% and 17% and the “Total Cell Count” value [6] was 767 and 618.
In the case of `CN(C)c1ccnc2sc3c(=O)n(N4CCCCCC4)cnc3c12`, the “Population Apoptotic (%)” value [1] is reported as 45% and 51%, the “Population Fragmented Nuclei (%)” value [1] is reported as 9% and 5% and the “Population Healthy Nuclei (%)” value [1] is reported as 76% and 82%. The “Population Hoechst High Intensity Objects (%)” value [1] was 4% and 8%, the “Population Membrane Permeable-Phenotype (%)” value [1] was 1% and 0% and the “Population Mitochondria Different-Phenotype (%)” value [1] was 50% and 67%. For the same compound, the “Population Mitotic Cells (%)” value [1] was 54% and 48%, the “Population Normal (%)” value [1] was 95% and 91% and the “Population Pyknosed Nuclei (%)” value [1] was 13% and 12%. For the same compound, the “Population Tubulin-Different-Phenotype (%)” value [1] was 43% and 25%, the “Total Cell Count” value [1] was 360 and 335 and the “Population Apoptotic (%)” value [2] was 36% and 59%. The “Population Fragmented Nuclei (%)” value [2] was 4% and 9%, the “Population Healthy Nuclei (%)” value [2] was 81% and 72% and the “Population Hoechst High Intensity Objects (%)” value [2] was 10% and 13%. For the same compound, the “Population Membrane Permeable-Phenotype (%)” value [2] was 0%, the “Population Mitochondria Different-Phenotype (%)” value [2] was 78% and 76% and the “Population Mitotic Cells (%)” value [2] was 63% and 40%. For the same compound, the “Population Normal (%)” value [2] was 89% and 86%, the “Population Pyknosed Nuclei (%)” value [2] was 14% and 17% and the “Population Tubulin-Different-Phenotype (%)” value [2] was 79% and 59%. For the same compound, the “Total Cell Count” value [2] was 387 and 308, the “Population Apoptotic (%)” value [3] was 30% and 25% and the “Population Fragmented Nuclei (%)” value [3] was 10% and 7%. For the same compound, the “Population Healthy Nuclei (%)” value [3] was 76% and 84%, the “Population Hoechst High Intensity Objects (%)” value [3] was 4% and 5% and the “Population Membrane Permeable-Phenotype (%)” value [3] was 1% and 0%. For the same compound, the “Population Mitochondria Different-Phenotype (%)” value [3] was 27% and 51%, the “Population Mitotic Cells (%)” value [3] was 70% and 74% and the “Population Normal (%)” value [3] was 95% and 94%. The “Population Pyknosed Nuclei (%)” value [3] was 12% and 7%, the “Population Tubulin-Different-Phenotype (%)” value [3] was 24% and 22% and the “Total Cell Count” value [3] was 510 and 470. The “Population Apoptotic (%)” value [4] was 42% and 66%, the “Population Fragmented Nuclei (%)” value [4] was 7% and 10% and the “Population Healthy Nuclei (%)” value [4] was 76% and 74%. The “Population Hoechst High Intensity Objects (%)” value [4] was 8% and 13%, the “Population Membrane Permeable-Phenotype (%)” value [4] was 0% and the “Population Mitochondria Different-Phenotype (%)” value [4] was 80% and 75%. The “Population Mitotic Cells (%)” value [4] was 57% and 33%, the “Population Normal (%)” value [4] was 91% and 86% and the “Population Pyknosed Nuclei (%)” value [4] was 16% and 15%. For the same compound, the “Population Tubulin-Different-Phenotype (%)” value [4] was 71% and 53%, the “Total Cell Count” value [4] was 428 and 359 and the “Population Apoptotic (%)” value [5] was 27% and 20%. The “Population Fragmented Nuclei (%)” value [5] was 13% and 11%, the “Population Healthy Nuclei (%)” value [5] was 78% and 82% and the “Population Hoechst High Intensity Objects (%)” value [5] was 2% and 3%. The “Population Membrane Permeable-Phenotype (%)” value [5] was 0% and 2%, the “Population Mitochondria Different-Phenotype (%)” value [5] was 23% and 31% and the “Population Mitotic Cells (%)” value [5] was 72% and 80%. The “Population Normal (%)” value [5] was 97% and 96%, the “Population Pyknosed Nuclei (%)” value [5] was 7% and 6% and the “Population Tubulin-Different-Phenotype (%)” value [5] was 14% and 15%. For the same compound, the “Total Cell Count” value [5] was 721 and 663, the “Population Apoptotic (%)” value [6] was 70% and 57% and the “Population Fragmented Nuclei (%)” value [6] was 15% and 11%. The “Population Healthy Nuclei (%)” value [6] was 72% and 75%, the “Population Hoechst High Intensity Objects (%)” value [6] was 8% and 6% and the “Population Membrane Permeable-Phenotype (%)” value [6] was 0%. For the same compound, the “Population Mitochondria Different-Phenotype (%)” value [6] was 66% and 63%, the “Population Mitotic Cells (%)” value [6] was 29% and 42% and the “Population Normal (%)” value [6] was 91% and 93%. The “Population Pyknosed Nuclei (%)” value [6] was 12%, the “Population Tubulin-Different-Phenotype (%)” value [6] was 54% and 45% and the “Total Cell Count” value [6] was 497 and 450.
